Screens as filed in PubChem.
Shown is part of a subset that was picked to be rich in hits.
T cruzi growth-1: blocks T. cruzi growth in NIH3T3 culture | T. cruzi beta-gal in NIH3T3, GalScreen luminescence, 90 h | inhibition, % at 8.34 µM | 5.9% of 77,000 active | AID 624255;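 active = mean inhibition above about 93%, with at least 55% of replicates each passing it, limit read from the data, passing the limit was not always enough; inconclusive = only one of those two conditions holds; inactive = neither condition holds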
IDH1 R132H inh: inhibitors of human IDH1 R132H. O75874. IDH1 R132H reductase, diaphorase/resazurin fluorescence, 60 min. inhibition, % at 10 µM. 0.18% of 70,000 active. AID 624101; in the data active = inhibition above about 34%; inconclusive = no clear call, values can overlap the other calls; inactive = below about 11%;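 also: 0% = DMSO and 100% = no enzyme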
Target sequence (O75874 whole entry R132H): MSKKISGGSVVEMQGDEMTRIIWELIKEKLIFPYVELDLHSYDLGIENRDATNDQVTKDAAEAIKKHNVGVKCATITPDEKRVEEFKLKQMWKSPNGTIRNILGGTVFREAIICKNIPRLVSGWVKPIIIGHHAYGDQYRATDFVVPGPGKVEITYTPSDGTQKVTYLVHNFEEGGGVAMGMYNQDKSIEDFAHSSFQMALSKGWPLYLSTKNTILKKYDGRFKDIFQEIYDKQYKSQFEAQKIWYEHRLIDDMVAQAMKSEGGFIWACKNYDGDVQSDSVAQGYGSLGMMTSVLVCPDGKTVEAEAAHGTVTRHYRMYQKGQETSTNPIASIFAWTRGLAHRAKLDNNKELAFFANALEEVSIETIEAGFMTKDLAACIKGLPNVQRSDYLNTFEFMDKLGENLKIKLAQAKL
GASC1 inh: blocks human GASC-1 (KDM4C) demethylase activity. Q9H3R0. GST-KDM4C 2-372, H3K9me3 peptide, LANCE TR-FRET. inhibition, % at 12.5 µM. 0.15% of 96,000 active. AID 720574;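 active = mean replicate inhibition above about 25%, with at least 55% of replicates also reaching it, limit read from the data, passing the limit was not always enough; inconclusive = only one of those two conditions met; inactive = neither condition met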
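Assay system: GST-GASC-1 enzyme fragment 2-372 | Amount: 10 nM enzyme | Medium: HEPES buffer, pH 7.5, plus ascorbate | Reagent: H3K9me3 peptide substrate, Fe(II), 2-oxoglutarate | Doses: Single-point compound screen | Incubation: 30 min demethylation and 1 h detection at room temperature | Measured by: LANCE TR-FRET, excitation 340 nm, emissions 618 and 671 nm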
T cruzi growth-2: blocks T. cruzi growth in NIH3T3 host cells. AID 651739. T. cruzi beta-gal in NIH3T3, GalScreen luminescence, 90 h. inhibition, % at 8.35 µM. 72% of 5,600 active. shares compounds with T cruzi growth-1;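 active = mean replicate inhibition above about 95% and at least 55% of replicates individually reaching it, limit read from the data; inconclusive = only one of the two criteria is met; inactive = neither criterion is met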
T cruzi growth-3: Trypanosoma cruzi proliferation inhibition. shares compounds with T cruzi growth-1. T. cruzi beta-gal in NIH3T3, GalScreen luminescence, 90 h. inhibition, % at 2.09 µM. 21% of 5,600 active. AID 651740;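 active = mean inhibition above about 95%, with at least 55% of replicates also reaching it, limit read from the data; inconclusive = meets just one of the two conditions; inactive = meets neither condition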;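 also: plate controls were neutral control median for no effect and positive control median for full effect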
3T3 cytotox: kills mouse NIH/3T3 fibroblasts | shares compounds with T cruzi growth-1 | NIH/3T3 viability, CellTiter-Glo ATP luminescence, 90 h | cytotoxicity (signal decrease), % at 8.35 µM | 14% of 5,600 active | AID 651742;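 active = mean signal decrease across replicates above about 35% based on untreated-well scatter, with enough replicates individually passing, limit read from the data; inconclusive = no rule stated though some were filed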;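 also: 0% = median of neutral control wells and 100% = median of positive control wells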
3T3 cytotox 2: NIH/3T3 (mouse) viability loss | shares compounds with T cruzi growth-1 | inhibition, % at 24.9 µM | 56% of 5,600 active | AID 651744 | NIH/3T3 viability, CellTiter-Glo ATP luminescence, 90 h;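 active = mean loss of cell viability signal at or above a set limit, and enough replicates individually reaching it; inconclusive = meets only the mean limit or only the replicate share; inactive = meets neither condition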;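 also: 0% = median of neutral control wells and 100% = median of positive control wells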
* hit, by the source's call; ? = inconclusive; . = not tested or not shown; ! = not active in a repeat.

SMILES	T cruzi growth-1	IDH1 R132H inh	GASC1 inh	T cruzi growth-2	T cruzi growth-3	3T3 cytotox	3T3 cytotox 2
COc1cc([C@@H]2C3C=C([C@H]4Oc5cc(O)cc(O)c5C(=O)[C@@H]4O)[C@H]4[C@@H]2COC4(O)C3=O)ccc1O	.	0	.	.	.	.	.
CC(=O)NC[C@@H]1[C@@H](c2ccc(C3=CCCCC3)cc2)[C@H](CO)N1C(=O)NC(C)C	7	.	4	.	.	.	.
COC(=O)c1c(NC(=S)NCc2ccco2)sc2c1CCC2	.	-1	.	.	.	.	.
C[C@@H]1CCCCO[C@H](CN(C)Cc2ccc3c(c2)OCO3)[C@@H](C)CN([C@@H](C)CO)C(=O)c2cc(NC(=O)Nc3ccc(F)cc3)ccc2O1	105*	-1	9	102*	104*	13	105*
C[C@@H]1CCCCO[C@H](CN(C)CC2CCCCC2)[C@@H](C)CN([C@H](C)CO)C(=O)c2cc(NC(=O)Nc3ccccc3)ccc2O1	109*	.	1	112*	91	4	95*
N#Cc1cccc(-c2ccc([C@H]3[C@@H](CO)N4CCCCN(C(=O)Nc5cccc(F)c5)C[C@@H]34)cc2)c1	123*	.	-1	105*	89	4	-2
C/C=C(\C)C(=O)OC1CCC(=O)OC1/C=C/C(O)C(C)O (stereo unspecified)	.	0	.	.	.	.	.
COc1ccccc1-c1cnc2c(c1)C(=O)N([C@H](C)CO)C[C@@H](C)[C@@H](CN(C)Cc1cccc(F)c1)O2	47	-2	-1	.	.	.	.
C[C@@H]1CCCCO[C@@H](CN(C)C)[C@H](C)CN([C@@H](C)CO)C(=O)c2cc(NC(=O)NC3CCCCC3)ccc2O1	7	-1	0	.	.	.	.
CC(C)NC(=O)Nc1ccc2c(c1)CC(=O)N([C@@H](C)CO)C[C@@H](C)[C@H](CN(C)S(=O)(=O)c1ccc(Cl)cc1)O2	42	0	0	.	.	.	.
C[C@@H]1CN([C@H](C)CO)S(=O)(=O)c2ccc(Br)cc2O[C@@H]1CN(C)S(=O)(=O)c1ccc(F)cc1	87	-6	-4	.	.	.	.
Cc1ccc(S(=O)(=O)N(C)C[C@@H]2OCCCC[C@@H](C)Oc3ccc(NC(=O)Nc4ccccc4)cc3C(=O)N([C@H](C)CO)C[C@H]2C)cc1	109*	2	-2	109*	108*	7	24
CC(C)CC#Cc1ccc2c(c1)O[C@H](CN(C)Cc1ccncc1)[C@@H](C)CN([C@@H](C)CO)S2(=O)=O	130*	7	4	94	111*	?	106*
O=C(C[C@@H]1CC[C@@H]2[C@H](COC[C@H](O)CN2S(=O)(=O)c2ccc(F)cc2)O1)NCC1CCCCC1	?	.	-1	2	1	-8	21
N#Cc1cccc(-c2ccc3c(c2)[C@H]2[C@H](CCN2Cc2ccncc2)[C@@H](CO)N3)c1	.	.	6	.	.	.	.
O=C(Nc1ccccc1)N1CCCCN2[C@H](CO)[C@@H](c3ccc(Br)cc3)[C@H]2C1	85	.	-1	.	.	.	.
C[C@H](CO)N1C[C@H](C)[C@H](CN(C)C(=O)C2CCC2)Oc2cc(-c3ccncc3)ccc2S1(=O)=O	85	.	3	.	.	.	.
O=C(C[C@@H]1C[C@@H]2c3cc(NS(=O)(=O)c4ccc(F)cc4)ccc3O[C@@H]2[C@@H](CO)O1)NCc1ccc(-c2ccccc2)cc1	102*	2	.	88	92	39*	45*
COc1ccccc1NC(=O)N1CCCCN2[C@H](C1)[C@@H](c1ccc(-c3cccc(C#N)c3)cc1)[C@@H]2CO	43	.	0	.	.	.	.
C[C@H]1CN([C@@H](C)CO)S(=O)(=O)c2ccc(Br)cc2O[C@H]1CN(C)Cc1cccnc1	.	2	2	.	.	.	.
CN1c2ccc(-c3ccc(F)cc3)cc2[C@@H]2[C@@H](CCN2C(=O)Cc2ccccn2)[C@@H]1CO	56	.	1	.	.	.	.
C[C@H]1CN([C@@H](C)CO)C(=O)CCCn2cc(nn2)CO[C@@H]1CN(C)C(=O)Cc1ccccc1	131*!	0	-1	17	34	10	3
C[C@H](CO)N1C[C@H](C)[C@H](CN(C)C(=O)Nc2ccc(F)cc2)OCCCC[C@H](C)Oc2ccc(NC(=O)Nc3ccccc3)cc2C1=O	123*	-3	0	107*	50	6	1
COc1ccc(NC(=O)Nc2ccc3c(c2)[C@H]2C[C@@H](CC(=O)NCCc4ccccc4)O[C@@H](CO)[C@H]2O3)cc1	157*	0	-2	112*	98*	-10	-3
COc1ccc(C#Cc2ccc([C@H]3[C@H](CO)N4CCCCN(S(=O)(=O)c5ccccc5)C[C@@H]34)cc2)cc1	54	.	1	.	.	.	.
SMILES	T cruzi growth-1	IDH1 R132H inh	GASC1 inh	T cruzi growth-2	T cruzi growth-3	3T3 cytotox	3T3 cytotox 2
OC[C@@H]1[C@H](c2ccc(-c3cccc(F)c3)cc2)[C@H]2CN(CCC(F)(F)F)CCCCN12	107*	.	-2	99*	85	27	104*
O=C(Nc1ccc(F)cc1)N1CCCCN2[C@@H](CO)[C@@H](c3ccc(C#Cc4ccccn4)cc3)[C@@H]2C1	110*	.	-1	103*	97*	16	35*
C[C@@H]1CN([C@@H](C)CO)C(=O)c2cc(C3=CCCC3)cnc2O[C@@H]1CN(C)Cc1ccccc1	?	-1	-1	?	36	-11	17
C[C@@H]1CN([C@@H](C)CO)C(=O)c2cccc(NC(=O)c3cnccn3)c2O[C@H]1CN(C)Cc1ccc(C(=O)Nc2ccccc2N)cc1	112*	0	-2	107*	85	33	42*
COc1ccccc1NC(=O)CSc1nnnn1-c1c(C)cccc1C	.	0	.	.	.	.	.
O=C(CSc1nc2c(c(-c3ccccc3)n1)CCCCC2)N1N=CCC1c1ccccc1 (stereo unspecified)	.	-1	.	.	.	.	.
C[C@@H]1CCCCO[C@H](CN(C)Cc2ccc(C(F)(F)F)cc2)[C@@H](C)CN([C@H](C)CO)C(=O)c2cc(N(C)C)ccc2O1	?	.	-2	112*	16	25	?
C/C=C/c1ccc2c(c1)O[C@H](CN(C)C(=O)NC(C)C)[C@@H](C)CN([C@H](C)CO)S2(=O)=O	6	-1	2	.	.	.	.
Cc1ccc(NC(=O)CSc2nc3ccccc3c(=O)n2-c2cccc(C(F)(F)F)c2)c(C)c1	.	0	.	.	.	.	.
COC(=O)C[C@@H]1C[C@@H]2c3cc(NC(=O)Nc4ccc(C(F)(F)F)cc4)ccc3O[C@@H]2[C@H](CO)O1	95	0	-6	.	.	.	.
C[C@@H]1CCCCO[C@H](CN(C)Cc2ccncc2)[C@@H](C)CN([C@H](C)CO)C(=O)c2cc(N(C)C)ccc2O1	108*!	4	21	59	-10	13	-1
C[C@@H]1CN([C@H](C)CO)S(=O)(=O)c2ccc(C#Cc3ccc(F)cc3)cc2O[C@@H]1CN(C)C(=O)NC1CCCCC1	78	.	-1	.	.	.	.
OC[C@H]1[C@@H](c2ccc(C#CC3(O)CCCC3)cc2)[C@@H]2CN(Cc3cncnc3)CCCCN12	22	.	0	.	.	.	.
